According to ChEMBL document CHEMBL1938388, “Design, synthesis and biological evaluation of new naphtalene diimides bearing isothiocyanate functionality” (Eur J Med Chem, 2012):
Calls of active or inactive are those of the source. The rule behind the calls is not given here.

Assays:
Jurkat [1] = assay: Cytotoxicity against human Jurkat T cells assessed as decrease in cell viability after 24 hrs by flow cytometric analysis; type: functional, cell-based
Method in brief: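 Jurkat cultures kept in exponential growth (split every third day to 1 × 10^5 cells/ml) were treated for one cell cycle (24 h) at graded concentrations. Viability was read right after treatment by flow cytometry after 5 min propidium iodide-based stain at room temperature. IC50 was interpolated from the dose-response curve; ≥3 independent experiments, mean ± SEM.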

Jurkat [2] = assay: Induction of apoptosis in human Jurkat T cells assessed as caspase 8 activation at 0.25 to 1 uM after 24 hrs by FAM-LETD-FMK staining-based flow cytometric analysis
Jurkat [3] = assay: Cell cycle arrest in human Jurkat T cells assessed as accumulation at G2/M phase at 0.25 to 0.5 uM after 24 hrs by flow cytometric analysis; type: functional, cell-based
Method in brief: (§1)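 Jurkat cells exposed 24 h to a range of concentrations, fixed in ice-cold ethanol, stained with propidium iodide-containing cell cycle reagent for 30 min at room temperature in the dark; G1, S and G2/M fractions from flow cytometry. Mean ± SEM of four independent experiments.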

Jurkat [4] = assay: Induction of apoptosis in human Jurkat T cells assessed as decrease in membrane potential after 24 hrs by JC-1 staining-based flow cytometric analysis; type: functional, cell-based
Jurkat [5] = assay: Growth inhibition in human Jurkat T cells assessed as suppression into cell cycle progression at 1.5 uM after 24 hrs by flow cytometric analysis; type: functional; details: read-out: GI
Method in brief: (§2)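 Jurkat cells were treated 24 h at graded concentrations, and cell growth inhibition was measured by flow cytometry. Mean ± SEM of at least three independent experiments.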

Jurkat [6] = assay: Growth inhibition in human Jurkat T cells assessed as suppression into cell cycle progression at 1 uM after 24 hrs by flow cytometric analysis; type: functional; details: read-out: GI; method in brief: as §2
Jurkat [7] = assay: Induction of apoptosis in human Jurkat T cells assessed as decrease in membrane potential at 2 uM after 24 hrs by JC-1 staining-based flow cytometric analysis; type: functional; parameters: scale not given: the % may be the effect or the level left
Jurkat [8] = assay: Induction of apoptosis in human Jurkat T cells assessed as increase in necrotic cells at 1.5 uM after 24 hrs by 7-AA staining-based flow cytometric analysis; type: functional, cell-based
Jurkat [9] = assay: Induction of apoptosis in human Jurkat T cells assessed as decrease in membrane potential at 0.75 uM after 24 hrs by JC-1 staining-based flow cytometric analysis; type: functional; parameters: scale not given: the % may be the effect or the level left
Jurkat [10] = assay: Growth inhibition in human Jurkat T cells assessed as suppression into cell cycle progression at 3 uM after 24 hrs by flow cytometric analysis; type: functional; details: read-out: GI; method in brief: as §2
Jurkat [11] = assay: Cell cycle arrest in human Jurkat T cells assessed as accumulation at G1 phase at 0.25 to 0.5 uM after 24 hrs by flow cytometric analysis (reference value: 58%); type: functional; method in brief: as §1
Jurkat [12] = assay: Induction of apoptosis in human Jurkat T cells assessed as decrease in membrane potential at 0.5 uM after 24 hrs by JC-1 staining-based flow cytometric analysis; type: functional; parameters: scale not given: the % may be the effect or the level left
Jurkat [13] = assay: Cell cycle arrest in human Jurkat T cells assessed as accumulation at S phase at 0.25 to 0.5 uM after 24 hrs by flow cytometric analysis; type: functional, cell-based; method in brief: as §1
Jurkat [14] = assay: Induction of apoptosis in human Jurkat T cells assessed as increase in phosphatidylserine level after 24 hrs by flow cytometric analysis; type: functional, cell-based
Jurkat [15] = assay: Cytotoxicity against human Jurkat T cells assessed as necrotic cells at 0.1 to 16 uM after 72 hrs by flow cytometric analysis; type: functional, cell-based
Method in brief: (§3)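 After 72 h exposure of Jurkat cells, 2 × 10^4 cells were stained with an Annexin V-PE/7-AAD cocktail for 20 min at room temperature in the dark. Necrotic cells were scored by flow cytometry.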

Jurkat [16] = assay: Induction of apoptosis in human Jurkat T cells assessed as caspase 8 activation after 24 hrs by FAM-LETD-FMK staining-based flow cytometric analysis
Jurkat [17] = assay: Ratio IC50 for sulforaphane to compound for human Jurkat T cells; type: functional
Jurkat [18] = assay: Induction of apoptosis in human Jurkat T cells assessed as increase in phosphatidylserine level at 0.25 to 1.5 uM after 24 hrs by flow cytometric analysis; type: functional, cell-based
Jurkat [19] = assay: Induction of apoptosis in human Jurkat T cells assessed as decrease in membrane potential at 0.25 to 1 uM after 24 hrs by JC-1 staining-based flow cytometric analysis; type: functional, cell-based
Jurkat [20] = assay: Cytotoxicity against human Jurkat T cells assessed as necrotic cells at 1 uM after 72 hrs by flow cytometric analysis; type: functional; method in brief: as §3
Jurkat [21] = assay: Induction of apoptosis in human Jurkat T cells assessed as increase in phosphatidylserine level at 2 uM after 24 hrs by flow cytometric analysis; type: functional, cell-based
Method in brief: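 Jurkat T leukemia cells were exposed for 24 h. Aliquots of 2 × 10^4 cells were then stained with Guava Nexin Reagent, which contains Annexin V-PE for phosphatidylserine exposure and 7-AAD for membrane-permeable, necrotic cells. Staining ran 20 min at room temperature in the dark, followed by flow cytometry. Data are mean ± SEM of at least three independent experiments. Friedman test, Dunn's post test.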

Jurkat [22] = assay: Growth inhibition in human Jurkat T cells assessed as suppression into cell cycle progression at 2 uM after 24 hrs by flow cytometric analysis; type: functional; method in brief: as §2
Jurkat [23] = assay: Induction of apoptosis in human Jurkat T cells assessed as caspase 8 activation at 0.25 to 0.75 uM after 24 hrs by FAM-LETD-FMK staining-based flow cytometric analysis
Jurkat [24] = assay: Induction of apoptosis in human Jurkat T cells assessed as increase in phosphatidylserine level at 0.25 to 1 uM after 24 hrs by flow cytometric analysis; type: functional, cell-based
Jurkat [25] = assay: Induction of apoptosis in human Jurkat T cells assessed as decrease in membrane potential at 0.25 to 0.75 uM after 24 hrs by JC-1 staining-based flow cytometric analysis; type: functional, cell-based
Jurkat [26] = assay: Cell cycle arrest in human Jurkat T cells assessed as accumulation at S phase at 0.25 to 0.5 uM after 24 hrs by flow cytometric analysis (reference value: 21%); type: functional; method in brief: as §1
Jurkat [27] = assay: Cell cycle arrest in human Jurkat T cells assessed as accumulation at G1 phase at 0.25 to 0.5 uM after 24 hrs by flow cytometric analysis (reference value: 56%); type: functional; method in brief: as §1
Jurkat [28] = assay: Induction of apoptosis in human Jurkat T cells assessed as increase in apoptotic cells at 0.75 uM after 24 hrs by 7-AA staining-based flow cytometric analysis relative to sulforaphane
Jurkat [29] = assay: Growth inhibition in human Jurkat T cells assessed as suppression into cell cycle progression at 0.75 uM after 24 hrs by flow cytometric analysis; type: functional; details: read-out: GI; method in brief: as §2
Jurkat [30] = assay: Induction of apoptosis in human Jurkat T cells assessed as increase in necrotic cells at 1 uM after 24 hrs by 7-AA staining-based flow cytometric analysis; type: functional, cell-based
Jurkat [31] = assay: Cell cycle arrest in human Jurkat T cells assessed as accumulation at G2/M phase at 0.25 to 0.5 uM after 24 hrs by flow cytometric analysis (reference value: 29%); type: functional; method in brief: as §1
Jurkat [32] = assay: Cell cycle arrest in human Jurkat T cells assessed as accumulation at G1 phase at 0.5 to 1 uM after 24 hrs by flow cytometric analysis (reference value: 63%); type: functional; method in brief: as §1
Jurkat [33] = assay: Cell cycle arrest in human Jurkat T cells assessed as accumulation at S phase at 0.5 to 1 uM after 24 hrs by flow cytometric analysis (reference value: 20%); type: functional; method in brief: as §1
Jurkat [34] = assay: Induction of apoptosis in human Jurkat T cells assessed as increase in necrotic cells at 4 uM after 24 hrs by 7-AA staining-based flow cytometric analysis; type: functional, cell-based
Jurkat [35] = assay: Cell cycle arrest in human Jurkat T cells assessed as accumulation at G2/M phase at 0.5 to 1 uM after 24 hrs by flow cytometric analysis; type: functional, cell-based; method in brief: as §1
Jurkat [36] = assay: Growth inhibition in human Jurkat T cells assessed as suppression into cell cycle progression at 8 uM after 24 hrs by flow cytometric analysis; type: functional; details: read-out: GI; method in brief: as §2
Jurkat [37] = assay: Induction of apoptosis in human Jurkat T cells assessed as increase in phosphatidylserine level at 0.5 to 4 uM after 24 hrs by flow cytometric analysis; type: functional, cell-based
Jurkat [38] = assay: Induction of apoptosis in human Jurkat T cells assessed as decrease in membrane potential at 1 uM after 24 hrs by JC-1 staining-based flow cytometric analysis; type: functional; parameters: scale not given: the % may be the effect or the level left
Jurkat [39] = assay: Growth inhibition in human Jurkat T cells assessed as suppression into cell cycle progression at 4 uM after 24 hrs by flow cytometric analysis; type: functional; details: read-out: GI; method in brief: as §2
Jurkat [40] = assay: Induction of apoptosis in human Jurkat T cells assessed as decrease in membrane potential at 0.5 to 2 uM after 24 hrs by JC-1 staining-based flow cytometric analysis; type: functional, cell-based
Jurkat [41] = assay: Induction of apoptosis in human Jurkat T cells assessed as caspase 8 activation at 0.5 to 2 uM after 24 hrs by FAM-LETD-FMK staining-based flow cytometric analysis

Compound: C[S+]([O-])CCCCN=C=S (stereo unspecified) [SULFORAPHANE]
- IC50 (Jurkat [1]): 15000 nM

Compound: O=C1c2ccc3c4c(ccc(c24)C(=O)N1CCN=C=S)C(=O)N(CCN=C=S)C3=O
- Activity (Jurkat [2]): 66%
- Activity (Jurkat [3]): Active
- Activity (Jurkat [1]): Dose-dependent effect
- IC50 (Jurkat [1]): 890 nM
- Activity (Jurkat [4]): Dose-dependent effect
- inhibition of growth at 1.5 µM (Jurkat [5]): 58%
- inhibition of growth at 1 µM (Jurkat [6]): 40%
- Activity (Jurkat [7]): 100%
- Activity (Jurkat [8]): Active
- Activity (Jurkat [9]): 100%
- inhibition of growth at 3 µM (Jurkat [10]): 94%
- Activity (Jurkat [11]): 68%
- Activity (Jurkat [12]): 50.6%
- Activity (Jurkat [13]): Active
- Activity (Jurkat [14]): Dose-dependent effect
- Activity (Jurkat [15]): Active
- Activity (Jurkat [16]): Dose-dependent effect
- Ratio IC50 (Jurkat [17]): 17
- Activity (Jurkat [18]): Active
- Activity (Jurkat [19]): Active
- Activity (Jurkat [20]): 100%

Compound: CC[C@@]1(O)C(=O)OCc2c1cc1n(c2=O)Cc2cc3ccccc3nc2-1
- Activity (Jurkat [21]): Active

Compound: O=C1c2ccc3c4c(ccc(c24)C(=O)N1CCCN=C=S)C(=O)N(CCCN=C=S)C3=O
- growth inhibition (GI) (Jurkat [22]): Active
- Activity (Jurkat [1]): Dose-dependent effect
- IC50 (Jurkat [1]): 430 nM
- Activity (Jurkat [4]): Dose-dependent effect
- Activity (Jurkat [23]): 68%
- inhibition of growth at 1 µM (Jurkat [6]): 65%
- Activity (Jurkat [7]): 100%
- Activity (Jurkat [9]): 100%
- Activity (Jurkat [24]): Active
- Activity (Jurkat [25]): Active
- Activity (Jurkat [26]): 13%
- Activity (Jurkat [27]): 68%
- Activity (Jurkat [12]): 47.1%
- Activity (Jurkat [14]): Dose-dependent effect
- fold change (FC) (Jurkat [28]): 40
- inhibition of growth at 0.75 µM (Jurkat [29]): 30%
- Activity (Jurkat [15]): Active
- Activity (Jurkat [16]): Dose-dependent effect
- Activity (Jurkat [30]): Active
- Ratio IC50 (Jurkat [17]): 35
- Activity (Jurkat [31]): 22%
- Activity (Jurkat [20]): 100%

Compound: CN(C)CCN1C(=O)c2ccc3c4c(ccc(c24)C1=O)C(=O)N(CCN=C=S)C3=O
- inhibition of growth at 2 µM (Jurkat [22]; read-out: GI): 30%
- Activity (Jurkat [32]): 68%
- Activity (Jurkat [1]): Dose-dependent effect
- IC50 (Jurkat [1]): 1910 nM
- Activity (Jurkat [4]): Dose-dependent effect
- Activity (Jurkat [33]): 15%
- Activity (Jurkat [34]): Active
- Activity (Jurkat [7]): 100%
- Activity (Jurkat [9]): 100%
- Activity (Jurkat [14]): Dose-dependent effect
- Activity (Jurkat [15]): Active
- Activity (Jurkat [16]): Dose-dependent effect
- Activity (Jurkat [35]): inactive
- inhibition of growth at 8 µM (Jurkat [36]): 90%
- Activity (Jurkat [37]): Active
- Ratio IC50 (Jurkat [17]): 8
- Activity (Jurkat [38]): 53%
- inhibition of growth at 4 µM (Jurkat [39]): 40%
- Activity (Jurkat [40]): Active
- Activity (Jurkat [41]): 56%
- Activity (Jurkat [20]): 100%
